Measurements as given in ChEMBL document CHEMBL5154934, “Structure-Guided Design of Potent Spirocyclic Inhibitors of Severe Acute Respiratory Syndrome Coronavirus-2 3C-like Protease” (J Med Chem, 2022).
Active and inactive are the calls of the source. The rule behind the calls is not given here.

Legend:
[1] = Cytotoxicity against african green monkey Vero E6 cells; format: toxicity, cell-based, Vero C1008; conditions: chlorocebus sabaeus
[2] = molecular target: Replicase polyprotein 1ab (Severe acute respiratory syndrome coronavirus 2, UniProt P0DTD1); test: Inhibition of N-terminal His6-tagged SARS-CoV2 Wuhan-Hu-1 3C-like protease […] expressed in Escherichia coli BL21 (DE3) cells using FAM-SAVLQ/SG-QXL520 as substrate by FRET enzyme assay
Summary of the method: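 Enzyme was full-length codon-optimized N-terminal His6 protease from pET-28a. It was preincubated with serial inhibitor dilutions, or DMSO, for 1 h at 37°C in 20 mM HEPES pH 8 with 200 mM NaCl, 0.4 mM EDTA, 60% glycerol and 6 mM DTT. FAM-SAVLQ/SG-QXL520 was then added and fluorescence (ex 480/em 520 nm) read after 1 h. Readings were background-subtracted. IC50 came from a variable-slope fit, mean ± SD of ≥3 replicates.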

[3] = Inhibition of MERS-CoV 3C-like protease incubated for 30 mins by FRET enzyme assay; design: species or system Middle East respiratory syndrome-related coronavirus
SARS-CoV-2 [4] = test: Antiviral activity against SARS-CoV-2 3C-like measured after 24 hrs; format: functional, organism-based; conditions: Severe acute respiratory syndrome coronavirus 2, 24 h
SARS-CoV-2 [5] = test: Antiviral activity against N-terminal His6-tagged SARS-CoV-2 3C-like protease […] HEK293T cells measured after 24 hrs by cell based replicon assay; format: functional, organism-based; conditions: Severe acute respiratory syndrome coronavirus 2
[6] = Safety index, ratio of CC50 for cytotoxicity against Vero E6 cells to EC50 for antiviral activity against SARS-CoV-2 Wuhan-Hu-1; format: toxicity, cell-based, Vero C1008; conditions: monkey, read-out: Ratio CC50/EC50

With `CC(C)C[C@H](NC(=O)OC1CC2(C1)CN(C(=O)C(C)C)C2)C(=O)N[C@@H](C[C@H]1CCNC1=O)C(=O)C(O)S(=O)(=O)O` (stereo partly specified) the CC50 [1] was > 100 µM.

With `CC(C)C[C@H](NC(=O)OC1CC2(C1)CN(S(C)(=O)=O)C2)C(=O)N[C@@H](C[C@H]1CCNC1=O)C(=O)C(O)S(=O)(=O)O` (stereo partly specified) the CC50 [1] was > 100 µM.

In the case of `CC(C)C[C@H](NC(=O)OC1CC2(CCN(C(=O)C(C)C)CC2)C1)C(=O)N[C@@H](C[C@H]1CCNC1=O)C(=O)C(O)S(=O)(=O)O` (stereo partly specified), the CC50 [1] is reported as > 100 µM.

In the case of `CC(C)C[C@H](NC(=O)OC1CC2(CCN(C(=O)Cc3ccccc3)CC2)C1)C(=O)N[C@@H](C[C@H]1CCNC1=O)C(=O)C(O)S(=O)(=O)O` (stereo partly specified), the CC50 [1] is reported as > 100 µM.

For `CC(C)C[C@H](NC(=O)OC1CC2(C1)CN(S(C)(=O)=O)C2)C(=O)N[C@H](C=O)C[C@H]1CCNC1=O`, the IC50 [2] was 0.68 µM, the IC50 [3] was 0.22 µM and the CC50 [1] was > 100 µM.

In the case of `CC(C)C[C@H](NC(=O)OC1CC2(C1)CN(C(=O)Cc1ccccc1)C2)C(=O)N[C@@H](C[C@H]1CCNC1=O)C(=O)C(O)S(=O)(=O)O` (stereo partly specified), the CC50 [1] is reported as > 100 µM.

In the case of `CC(C)C[C@H](NC(=O)OC1(C)CN(C(=O)OC(C)(C)C)C1)C(=O)N[C@H](C=O)C[C@H]1CCNC1=O`, the IC50 [2] is reported as 3.65 µM, the IC50 [3] is reported as 3.45 µM and the CC50 [1] is reported as > 100 µM.

With `CC(C)C[C@H](NC(=O)OC1CC2(CCN(C(=O)OC(C)(C)C)CC2)C1)C(=O)N[C@@H](C[C@H]1CCNC1=O)C(=O)C(O)S(=O)(=O)O` (stereo partly specified) the CC50 [1] was > 100 µM, the EC50 (SARS-CoV-2 [4]) was 0.08 µM and the Activity (SARS-CoV-2 [5]) was “Active”. It also gave a selectivity ratio [6] of 1250.

For `CC(C)C[C@H](NC(=O)OCC1CN(C(=O)OC(C)(C)C)C1)C(=O)N[C@H](C=O)C[C@H]1CCNC1=O`, the IC50 [2] was 0.41 µM, the IC50 [3] was 0.49 µM and the CC50 [1] was > 100 µM. For the same compound, the EC50 (SARS-CoV-2 [4]) was 0.38 µM and the Activity (SARS-CoV-2 [5]) was “Active”.

For `CC(C)C[C@H](NC(=O)OCC1CN(C(=O)OC(C)(C)C)C1)C(=O)N[C@@H](C[C@H]1CCNC1=O)C(=O)C(O)S(=O)(=O)O` (stereo partly specified), the CC50 [1] was > 100 µM, the EC50 (SARS-CoV-2 [4]) was 0.43 µM and the Activity (SARS-CoV-2 [5]) was “Active”.

With `CC(C)C[C@H](NC(=O)OC1CC2(CCN(C(=O)OC(C)(C)C)C2)C1)C(=O)N[C@@H](C[C@H]1CCNC1=O)C(=O)C(O)S(=O)(=O)O` (stereo partly specified) the CC50 [1] was > 100 µM.

With `CC(C)C[C@H](NC(=O)OCC1CN(S(C)(=O)=O)C1)C(=O)N[C@@H](C[C@H]1CCNC1=O)C(=O)C(O)S(=O)(=O)O` (stereo partly specified) the CC50 [1] was > 100 µM.

In the case of `CC(C)C[C@H](NC(=O)OCC1CN(C(=O)Cc2ccccc2)C1)C(=O)N[C@@H](C[C@H]1CCNC1=O)C(=O)C(O)S(=O)(=O)O` (stereo partly specified), the CC50 [1] is reported as > 100 µM.

With `[2H]C([2H])(OC(=O)N[C@@H](CC(C)C)C(=O)N[C@H](C=O)C[C@H]1CCNC1=O)C1CN(C(=O)OC(C)(C)C)C1` the IC50 [2] was 0.33 µM, the IC50 [3] was 0.35 µM and the CC50 [1] was > 100 µM.

For `CC(C)C[C@H](NC(=O)OCC1CN(C(=O)C2CC3CCC2C3)C1)C(=O)N[C@H](C=O)C[C@H]1CCNC1=O` (stereo partly specified), the IC50 [2] was 0.52 µM, the IC50 [3] was 0.19 µM and the CC50 [1] was > 100 µM.

In the case of `CC(C)C[C@H](NC(=O)OC1CC2(C1)CN(C(=O)OC(C)(C)C)C2)C(=O)N[C@@H](C[C@H]1CCNC1=O)C(=O)C(O)S(=O)(=O)O` (stereo partly specified), the CC50 [1] is reported as > 100 µM.

For `CC(C)C[C@H](NC(=O)OC1CC2(CCN(C#N)CC2)C1)C(=O)N[C@@H](C[C@H]1CCNC1=O)C(=O)C(O)S(=O)(=O)O` (stereo partly specified), the CC50 [1] was > 100 µM.

For `[2H]C([2H])(OC(=O)N[C@@H](CC(C)C)C(=O)N[C@@H](C[C@H]1CCNC1=O)C(=O)C(O)S(=O)(=O)[O-])C1CN(C(=O)OC(C)(C)C)C1.[Na+]` (stereo partly specified), the CC50 [1] was > 100 µM.

In the case of `CC(C)C[C@H](NC(=O)OC1CC2(C1)CN(C(=O)Cc1ccccc1)C2)C(=O)N[C@H](C=O)C[C@H]1CCNC1=O`, the IC50 [2] is reported as 0.26 µM, the IC50 [3] is reported as 0.21 µM and the CC50 [1] is reported as > 100 µM.

In the case of `CC(C)C[C@H](NC(=O)OC1CC2(CCN(C(=O)Cc3ccccc3)CC2)C1)C(=O)N[C@H](C=O)C[C@H]1CCNC1=O`, the IC50 [2] is reported as 0.35 µM, the IC50 [3] is reported as 0.7 µM and the CC50 [1] is reported as > 100 µM.

For `CC(C)C[C@H](NC(=O)OCC1CN(C(=O)Cc2ccccc2)C1)C(=O)N[C@H](C=O)C[C@H]1CCNC1=O`, the IC50 [2] was 0.83 µM, the IC50 [3] was 0.28 µM and the CC50 [1] was > 100 µM.

In the case of `CC(C)C[C@H](NC(=O)OC1CC2(C1)CN(C(=O)C(C)C)C2)C(=O)N[C@H](C=O)C[C@H]1CCNC1=O`, the IC50 [2] is reported as 1.15 µM, the IC50 [3] is reported as 0.35 µM and the CC50 [1] is reported as > 100 µM.

With `CC(C)C[C@H](NC(=O)OC1CC2(CCN(C(=O)C(C)C)CC2)C1)C(=O)N[C@H](C=O)C[C@H]1CCNC1=O` the IC50 [2] was 0.38 µM, the IC50 [3] was 0.65 µM and the CC50 [1] was > 100 µM.

In the case of `CC(C)C[C@H](NC(=O)OCC1CN(S(C)(=O)=O)C1)C(=O)N[C@H](C=O)C[C@H]1CCNC1=O`, the IC50 [2] is reported as 4.95 µM, the IC50 [3] is reported as 1.4 µM and the CC50 [1] is reported as > 100 µM.

For `CC(C)C[C@H](NC(=O)OC1CN(C(=O)OC(C)(C)C)C1)C(=O)N[C@@H](C[C@H]1CCNC1=O)C(=O)C(O)S(=O)(=O)O` (stereo partly specified), the CC50 [1] was > 100 µM.

With `CC(C)C[C@H](NC(=O)OCC1CN(C(=O)C2CC3CCC2C3)C1)C(=O)N[C@@H](C[C@H]1CCNC1=O)C(=O)C(O)S(=O)(=O)O` (stereo partly specified) the CC50 [1] was > 100 µM.

With `CC(C)C[C@H](NC(=O)OC1CCC2(C1)CN(C(=O)OC(C)(C)C)C2)C(=O)N[C@H](C=O)C[C@H]1CCNC1=O` (stereo partly specified) the IC50 [2] was 1.25 µM, the IC50 [3] was 1.01 µM and the CC50 [1] was > 100 µM.

In the case of `CC(C)C[C@H](NC(=O)OC1CC2(C1)CN(C(=O)OC(C)(C)C)C2)C(=O)N[C@H](C=O)C[C@H]1CCNC1=O`, the IC50 [2] is reported as 3.3 µM, the IC50 [3] is reported as 1.5 µM and the CC50 [1] is reported as > 100 µM.

For `CC(C)C[C@H](NC(=O)OC1CC2(CCN(S(C)(=O)=O)CC2)C1)C(=O)N[C@H](C=O)C[C@H]1CCNC1=O`, the IC50 [2] was 0.24 µM, the IC50 [3] was 0.37 µM and the CC50 [1] was > 100 µM.

With `CC(C)C[C@H](NC(=O)OC1CC2(CCN(C#N)CC2)C1)C(=O)N[C@H](C=O)C[C@H]1CCNC1=O` the IC50 [2] was 0.32 µM, the IC50 [3] was 0.56 µM and the CC50 [1] was > 100 µM.

With `CC(C)C[C@H](NC(=O)OC1(C)CN(C(=O)OC(C)(C)C)C1)C(=O)N[C@@H](C[C@H]1CCNC1=O)C(=O)C(O)S(=O)(=O)O` (stereo partly specified) the CC50 [1] was > 100 µM.

In the case of `CC(C)C[C@H](NC(=O)OC1CCC2(C1)CN(C(=O)OC(C)(C)C)C2)C(=O)N[C@@H](C[C@H]1CCNC1=O)C(=O)C(O)S(=O)(=O)O` (stereo partly specified), the CC50 [1] is reported as > 100 µM.

In the case of `CC(C)C[C@H](NC(=O)OC1CC2(CCN(S(C)(=O)=O)CC2)C1)C(=O)N[C@@H](C[C@H]1CCNC1=O)C(=O)C(O)S(=O)(=O)O` (stereo partly specified), the CC50 [1] is reported as > 100 µM.

For `CC(C)C[C@H](NC(=O)OC1CN(C(=O)OC(C)(C)C)C1)C(=O)N[C@H](C=O)C[C@H]1CCNC1=O`, the IC50 [2] was 2.5 µM, the IC50 [3] was 1.65 µM and the CC50 [1] was > 100 µM.

For `CC(C)C[C@H](NC(=O)OC1CC2(CCN(C(=O)OC(C)(C)C)C2)C1)C(=O)N[C@H](C=O)C[C@H]1CCNC1=O` (stereo partly specified), the IC50 [3] was 0.7 µM and the CC50 [1] was > 100 µM.

For `CC(C)C[C@H](NC(=O)OC1CC2(CCN(C(=O)OC(C)(C)C)CC2)C1)C(=O)N[C@H](C=O)C[C@H]1CCNC1=O`, the IC50 [2] was 0.36 µM, the IC50 [3] was 1.2 µM and the CC50 [1] was > 100 µM. For the same compound, the EC50 (SARS-CoV-2 [4]) was 0.09 µM, the Activity (SARS-CoV-2 [5]) was “Active” and the selectivity ratio [6] was 1250.
